Reference: ChEMBL document CHEMBL1124215, “Improved delivery through biological membranes. 26. Design, synthesis, and pharmacological activity of a novel chemical delivery system for beta-adrenergic blocking agents” (1988)

What was measured:
Oryctolagus cuniculus [1] = experiment: Effect on IOP of rabbits 30 mins after administration (2.5%); format: functional
In short: (§1)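 IOP was read by pneumatonometer in unrestrained, unanesthetized rabbits after local propacaine drops. Drug was given as a 1% or 2.5% solution in pH 7.4 buffer or saline to both eyes, at least four rabbits per group; controls (at least three) received carrier only. Readings were taken at 30 and 60 min and at 2, 3, 4, 6 and 8 h. Values are mean ± SE; Student's t test.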

Oryctolagus cuniculus [2] = experiment: Concentration of propranolone oxime in cornea of rabbit after 60 min administration of compound; format: functional, organism-based
In short: (§2)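 Adult male New Zealand albino rabbits (2.5–3.5 kg), at least four per time point. 100 µL of a 1% solution in saline was instilled topically into both eyes. Animals were killed at 30, 60 or 120 min. Cornea and iris-ciliary body were homogenized in methanol to 10% homogenates and deproteinized by centrifugation. Aqueous humor was analysed undiluted. HPLC was calibrated against spiked control-rabbit tissue. Values are mean ± SE, µg/g.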

Oryctolagus cuniculus [3] = experiment: Effect on IOP of rabbits 60 mins after administration (2.5%); format: functional; in short: as §1
Oryctolagus cuniculus [4] = experiment: Concentration of propranolone oxime in iris-ciliary body of rabbit after 30 min administration of compound; format: functional, organism-based; in short: as §2
Oryctolagus cuniculus [5] = experiment: Effect on IOP of rabbits 2 hr after administration (1%); format: functional; in short: as §1
Oryctolagus cuniculus [6] = experiment: Concentration in iris -ciliary body of rabbit after 30 min administration of compound; format: functional, organism-based; in short: as §2
Oryctolagus cuniculus [7] = experiment: Effect on IOP of rabbits 0 min after administration (1%); format: functional; in short: as §1
Oryctolagus cuniculus [8] = experiment: Percentage change of IOP in rabbits after 0 min administration (1%) of compound; format: functional; in short: as §1
Oryctolagus cuniculus [9] = experiment: Effect on IOP of rabbits 2hmin after administration (2.5%); format: functional; in short: as §1
Oryctolagus cuniculus [10] = experiment: Percentage change of IOP in rabbits after 4 hr administration (2.5%) of compound; format: functional
In short: (§3)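 Rabbits received 1% or 2.5% drug solution in pH 7.4 buffer or saline in both eyes, at least four per group. A control group of at least three rabbits received carrier only. IOP was read by pneumatonometer in unrestrained, unanesthetized animals after one drop of 0.5% propacaine diluted 1:2 with saline. Readings were taken at 30 and 60 min and at 2–8 h. Values are mean ± SE, with significance by Student's t test.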

Oryctolagus cuniculus [11] = experiment: Effect on IOP of rabbits 4 hr after administration (2.5%); format: functional; in short: as §1
Oryctolagus cuniculus [12] = experiment: Effect on IOP of rabbits 6 hr min after administration (1%); format: functional; in short: as §1
Oryctolagus cuniculus [13] = experiment: Concentration in aqueous humor of rabbit after 60 min administration of compound; format: functional, organism-based; settings: Aqueous humor of eyeball; in short: as §2
Oryctolagus cuniculus [14] = experiment: Percentage change of IOP in rabbits after 2 hr administration (1%) of compound; format: functional; in short: as §1
Oryctolagus cuniculus [15] = experiment: Percentage change of IOP in rabbits after 30 min administration (1%) of compound; format: functional; in short: as §3
Oryctolagus cuniculus [16] = experiment: Effect on IOP of rabbits 6 hr min after administration (2.5%); format: functional; in short: as §1
Oryctolagus cuniculus [17] = experiment: Concentration of propranolone oxime in aqueous humor of rabbit after 30 min administration of compound; format: functional, organism-based; settings: Aqueous humor of eyeball; in short: as §2
Oryctolagus cuniculus [18] = experiment: Percentage change of IOP in rabbits after 2 hr administration (2.5%) of compound; format: functional; in short: as §1
Oryctolagus cuniculus [19] = experiment: Percentage change of IOP in rabbits after 60 min administration (1%) of compound; format: functional; in short: as §3
Oryctolagus cuniculus [20] = experiment: Concentration in iris-ciliary body of rabbit after 120 min administration of compound; format: functional, organism-based; in short: as §2
Oryctolagus cuniculus [21] = experiment: Effect on IOP of rabbits 30 mins after administration (1%); format: functional; in short: as §1
Oryctolagus cuniculus [22] = experiment: Percentage change of IOP in rabbits after 3h administration (1%) of compound; format: functional; in short: as §3
Oryctolagus cuniculus [23] = experiment: Percentage change of IOP in rabbits after 6 hr administration (1%) of compound; format: functional; in short: as §3
Oryctolagus cuniculus [24] = experiment: Percentage change of IOP in rabbits after 0 min administration (2.5%) of compound; format: functional; in short: as §1
Oryctolagus cuniculus [25] = experiment: Effect on IOP of rabbits 4 hr after administration (1%); format: functional; in short: as §1
Oryctolagus cuniculus [26] = experiment: Concentration of propranolone oxime in aqueous humor of rabbit after 60 min administration of compound; format: functional, organism-based; settings: Aqueous humor of eyeball; in short: as §2
Oryctolagus cuniculus [27] = experiment: Concentration in cornea of rabbit after 30 min administration of compound; format: functional, organism-based; in short: as §2
Oryctolagus cuniculus [28] = experiment: Concentration of propranolone oxime in cornea of rabbit after 30 min administration of compound; format: functional, organism-based; in short: as §2
Oryctolagus cuniculus [29] = experiment: Percentage change of IOP in rabbits after 8 hr administration (1%) of compound; format: functional; in short: as §3
Oryctolagus cuniculus [30] = experiment: Percentage change of IOP in rabbits after 30 min administration (2.5%) of compound; format: functional; in short: as §3
Oryctolagus cuniculus [31] = experiment: Percentage change of IOP in rabbits after 6 hr administration (2.5%) of compound; format: functional; in short: as §3
Oryctolagus cuniculus [32] = experiment: Effect on IOP of rabbits 8 hr min after administration (1%); format: functional; in short: as §1
Oryctolagus cuniculus [33] = experiment: Concentration in cornea of rabbit after 60 min administration of compound; format: functional, organism-based; in short: as §2
Oryctolagus cuniculus [34] = experiment: Concentration in iris -ciliary body of rabbit after 60 min administration of compound; format: functional, organism-based; in short: as §2
Oryctolagus cuniculus [35] = experiment: Percentage change of IOP in rabbits after 60 min administration (2.5%) of compound; format: functional; in short: as §3
Oryctolagus cuniculus [36] = experiment: Effect on IOP of rabbits 60 mins after administration (1%); format: functional; in short: as §1
Oryctolagus cuniculus [37] = experiment: Percentage change of IOP in rabbits after 8 hr administration (2.5%) of compound; format: functional; in short: as §3
Oryctolagus cuniculus [38] = experiment: Effect on IOP of rabbits 3h after administration (2.5%); format: functional; in short: as §1
Oryctolagus cuniculus [39] = experiment: Effect on IOP of rabbits 3h after administration (1%); format: functional; in short: as §1
Oryctolagus cuniculus [40] = experiment: Effect on IOP of rabbits 8 hr min after administration (2.5%); format: functional; in short: as §1
Oryctolagus cuniculus [41] = experiment: Percentage change of IOP in rabbits after 3h administration (2.5%) of compound; format: functional; in short: as §3
Oryctolagus cuniculus [42] = experiment: Concentration in cornea of rabbit after 120 min administration of compound; format: functional, organism-based; in short: as §2
Oryctolagus cuniculus [43] = experiment: Percentage change of IOP in rabbits after 4 hr administration (1%) of compound; format: functional; in short: as §3
Oryctolagus cuniculus [44] = experiment: Effect on IOP of rabbits 0 min after administration (2.5%); format: functional; in short: as §1
Oryctolagus cuniculus [45] = experiment: Percentage change of IOP in rabbits after 5 hr administration (1%) of compound; format: functional; in short: as §3
Oryctolagus cuniculus [46] = experiment: Effect on IOP of rabbits 8 hr after administration (1%); format: functional; in short: as §1
Oryctolagus cuniculus [47] = experiment: Percentage change of IOP in rabbits after 1 hr administration (1%) of compound; format: functional; in short: as §1
Oryctolagus cuniculus [48] = experiment: Effect on IOP of rabbits 6 hr after administration (1%); format: functional; in short: as §1
Oryctolagus cuniculus [49] = experiment: Effect on IOP of rabbits 5 hr after administration (1%); format: functional
Oryctolagus cuniculus [50] = experiment: Effect on IOP of rabbits 1 hr after administration (1%); format: functional; in short: as §1

CC(C)NC/C(COc1cccc2ccccc12)=N\O
IOP (Oryctolagus cuniculus [1]): 26.5 mmHg
Concentration (Oryctolagus cuniculus [2]): 16.4 µg/g
IOP (Oryctolagus cuniculus [3]): 23.4 mmHg
Concentration (Oryctolagus cuniculus [4]): 7.8 µg/g
IOP (Oryctolagus cuniculus [5]): 23.4 mmHg
Concentration (Oryctolagus cuniculus [6]): 2.1 µg/g
IOP (Oryctolagus cuniculus [7]): 27.8 mmHg
Change (Oryctolagus cuniculus [8]): 0%
IOP (Oryctolagus cuniculus [9]): 22.6 mmHg
Change (Oryctolagus cuniculus [10]): -21.5%
IOP (Oryctolagus cuniculus [11]): 20.4 mmHg
IOP (Oryctolagus cuniculus [12]): 25.8 mmHg
Concentration (Oryctolagus cuniculus [13]): 0.7 µg/g
Change (Oryctolagus cuniculus [14]): -15.8%
Change (Oryctolagus cuniculus [15]): -3.23%
IOP (Oryctolagus cuniculus [16]): 23.6 mmHg
Concentration (Oryctolagus cuniculus [17]): 0.8 µg/g
Change (Oryctolagus cuniculus [18]): -13.08%
Change (Oryctolagus cuniculus [19]): >-11.51%
Concentration (Oryctolagus cuniculus [20]): 0.4 µg/g
IOP (Oryctolagus cuniculus [21]): 26.9 mmHg
Change (Oryctolagus cuniculus [22]): -16.2%
Change (Oryctolagus cuniculus [23]): -7.08%
Change (Oryctolagus cuniculus [24]): 0%
IOP (Oryctolagus cuniculus [25]): 22.2 mmHg
Concentration (Oryctolagus cuniculus [26]): 0.8 µg/g
Concentration (Oryctolagus cuniculus [27]): 1.7 µg/g
Concentration (Oryctolagus cuniculus [28]): 23.8 µg/g
Change (Oryctolagus cuniculus [29]): 0.5%
Change (Oryctolagus cuniculus [30]): 1.92%
Change (Oryctolagus cuniculus [31]): >-9.23%
IOP (Oryctolagus cuniculus [32]): 27.9 mmHg
Concentration (Oryctolagus cuniculus [33]): 1.1 µg/g
Concentration (Oryctolagus cuniculus [34]): 1.8 µg/g
Change (Oryctolagus cuniculus [35]): -10%
IOP (Oryctolagus cuniculus [36]): 24 mmHg
Change (Oryctolagus cuniculus [37]): -0.77%
IOP (Oryctolagus cuniculus [38]): 21.2 mmHg
IOP (Oryctolagus cuniculus [39]): 23.3 mmHg
IOP (Oryctolagus cuniculus [40]): 25.8 mmHg
Change (Oryctolagus cuniculus [41]): >-18.46%
Concentration (Oryctolagus cuniculus [42]): 1.1 µg/g
Change (Oryctolagus cuniculus [43]): -20.1%
IOP (Oryctolagus cuniculus [44]): 26 mmHg

CC(C)(C)NC[C@H](O)COc1nsnc1N1CCOCC1 (stereo in doubt) [TIMOLOL]
IOP (Oryctolagus cuniculus [5]): 24 mmHg
IOP (Oryctolagus cuniculus [7]): 28.44 mmHg
Change (Oryctolagus cuniculus [8]): 0%
Change (Oryctolagus cuniculus [45]): -5.49%
Change (Oryctolagus cuniculus [14]): -15.6%
Change (Oryctolagus cuniculus [15]): -2.43%
IOP (Oryctolagus cuniculus [46]): 26.33 mmHg
Change (Oryctolagus cuniculus [47]): -14.6%
IOP (Oryctolagus cuniculus [21]): 27.75 mmHg
Change (Oryctolagus cuniculus [22]): -11.6%
Change (Oryctolagus cuniculus [23]): 1.2%
IOP (Oryctolagus cuniculus [25]): 26.93 mmHg
IOP (Oryctolagus cuniculus [48]): 28.78 mmHg
IOP (Oryctolagus cuniculus [39]): 25.13 mmHg
IOP (Oryctolagus cuniculus [49]): 26.88 mmHg
IOP (Oryctolagus cuniculus [50]): 24.3 mmHg
Change (Oryctolagus cuniculus [43]): -5.31%
